≈ marks a conversion by molar mass, not a printed value.
Tested on: Mycobacterium tuberculosis
Assay: Anti-mycobacterial activity against Mycobacterium tuberculosis H37Rv incubated for 5 days by alamar blue assay
Assay type: functional
Details: 120 h, time 5 day
Method in brief: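 Inoculum from Löwenstein-Jensen culture suspended in Middlebrook 7H9 broth with 0.2% glycerol and 10% OADC, diluted 1:20. Compounds serially diluted in 7H9, final 100 to 0.4 µg/ml. Sealed plates incubated 37°C for 5 days, then Alamar Blue/10% Tween 80 (1:1) added for 24 h. Blue = no growth, pink = growth; MIC is lowest concentration preventing blue-to-pink change.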

| Compound | MIC |
| --- | --- |
| COc1ccc(-c2cn3cc(C4=CCN(S(=O)(=O)C5CC5)CC4)ccc3n2)cc1OC | 12.5 µg/mL (≈ 28.4 µM) |
| COc1ccc(-c2cn3cc(C4=CCN(S(=O)(=O)c5ccc(C)cc5)CC4)ccc3n2)cc1OC | 25 µg/mL (≈ 51.1 µM) |
| COc1ccc(-c2cn3cc(C4=CCN(C(=O)C5CCCCC5)CC4)ccc3n2)cc1OC | 50 µg/mL (≈ 112 µM) |
| COc1ccc(-c2cn3cc(C4=CCN(C(=O)c5cocn5)CC4)ccc3n2)cc1OC | 50 µg/mL (≈ 116 µM) |
| COc1ccc(-c2cn3cc(C4=CCN(C(=O)c5cccc(F)c5)CC4)ccc3n2)cc1OC | 50 µg/mL (≈ 109 µM) |
| CCCS(=O)(=O)N1CC=C(c2ccc3nc(-c4ccc(OC)c(OC)c4)cn3c2)CC1 | 12.5 µg/mL (≈ 28.3 µM) |
| COc1ccc(-c2cn3cc(C4=CCN(S(=O)(=O)C5CCCC5)CC4)ccc3n2)cc1OC | 25 µg/mL (≈ 53.5 µM) |
| COc1ccc(-c2cn3cc(C4=CCN(C(C)=O)CC4)ccc3n2)cc1OC | > 100 µg/mL |
| COc1ccc(-c2cn3cc(C4=CCN(C(=O)c5cccc(C(F)(F)F)c5)CC4)ccc3n2)cc1OC | 12.5 µg/mL (≈ 24.6 µM) |
| COc1ccc(-c2cn3cc(C4=CCN(C(=O)COCc5ccccc5)CC4)ccc3n2)cc1OC | 50 µg/mL (≈ 103 µM) |
| CC[C@@H](CO)NCCN[C@@H](CC)CO [ETHAMBUTOL] | 6.25 µg/mL (≈ 30.6 µM) |
| CCS(=O)(=O)N1CC=C(c2ccc3nc(-c4ccc(OC)c(OC)c4)cn3c2)CC1 | 12.5 µg/mL (≈ 29.2 µM) |
| COc1ccc(-c2cn3cc(C4=CCN(S(=O)(=O)C5CCCCC5)CC4)ccc3n2)cc1OC | 25 µg/mL (≈ 51.9 µM) |
| COc1ccc(-c2cn3cc(C4=CCN(S(=O)(=O)c5ccc(Cl)s5)CC4)ccc3n2)cc1OC | 6.25 µg/mL (≈ 12.1 µM) |
| COc1ccc(-c2cn3cc(C4=CCN(S(=O)(=O)c5ccc(F)cc5)CC4)ccc3n2)cc1OC | 6.25 µg/mL (≈ 12.7 µM) |
| COc1ccc(-c2cn3cc(C4=CCN(C(=O)C5CC5)CC4)ccc3n2)cc1OC | 50 µg/mL (≈ 124 µM) |

| Compound | MIC |
| --- | --- |
| COc1ccc(-c2cn3cc(C4=CCN(S(=O)(=O)c5ccc(C(C)=O)cc5)CC4)ccc3n2)cc1OC | 6.25 µg/mL (≈ 12.1 µM) |
| COc1ccc(-c2cn3cc(C4=CCN(S(=O)(=O)c5ccc(Br)cc5)CC4)ccc3n2)cc1OC | 6.25 µg/mL (≈ 11.3 µM) |
| COc1ccc(-c2cn3cc(C4=CCN(S(=O)(=O)c5ccc([N+](=O)[O-])cc5)CC4)ccc3n2)cc1OC | 6.25 µg/mL (≈ 12 µM) |
| Nc1ccc(C(=O)O)c(O)c1 [AMINOSALICYLIC ACID] | 12.5 µg/mL (≈ 81.6 µM) |
| COc1ccc(-c2cn3cc(C4=CCN(C(=O)c5ccccn5)CC4)ccc3n2)cc1OC | 100 µg/mL (≈ 227 µM) |
| COc1ccc(-c2cn3cc(C4=CCN(S(=O)(=O)c5ccc(C(F)(F)F)cc5)CC4)ccc3n2)cc1OC | 6.25 µg/mL (≈ 11.5 µM) |
| COc1ccc(-c2cn3cc(C4=CCN(C(=O)c5cccs5)CC4)ccc3n2)cc1OC | 25 µg/mL (≈ 56.1 µM) |
| COc1ccc(-c2cn3cc(C4=CCN(S(=O)(=O)c5ccc(Br)s5)CC4)ccc3n2)cc1OC | 3.12 µg/mL (≈ 5.58 µM) |
| COc1ccc(-c2cn3cc(C4=CCN(C(=O)C(C)(C)C)CC4)ccc3n2)cc1OC | 100 µg/mL (≈ 238 µM) |
| COc1ccc(-c2cn3cc(C4=CCN(S(=O)(=O)c5ccc(Cl)cc5)CC4)ccc3n2)cc1OC | 6.25 µg/mL (≈ 12.3 µM) |
| COc1ccc(-c2cn3cc(C4=CCN(S(=O)(=O)c5ccc(C(C)(C)C)cc5)CC4)ccc3n2)cc1OC | 6.25 µg/mL (≈ 11.8 µM) |
| COc1ccc(-c2cn3cc(C4=CCN(C(=O)c5ccccc5F)CC4)ccc3n2)cc1OC | 6.25 µg/mL (≈ 13.7 µM) |
| COc1ccc(-c2cn3cc(C4=CCN(S(=O)(=O)c5ccccc5)CC4)ccc3n2)cc1OC | 25 µg/mL (≈ 52.6 µM) |
| COc1ccc(-c2cn3cc(C4=CCN(C(=O)c5ccc(F)cc5)CC4)ccc3n2)cc1OC | 25 µg/mL (≈ 54.6 µM) |
| COc1ccc(-c2cn3cc(C4=CCN(C(=O)c5ccco5)CC4)ccc3n2)cc1OC | 50 µg/mL (≈ 116 µM) |

From ChEMBL document CHEMBL5107963, “Design, synthesis and anti-mycobacterial evaluation of imidazo[1,2-a]pyridine analogues” (RSC Med Chem, 2022)
